Data as given in PMC4233149 (Clinical cancer research : an official journal of the …, 2014).
Marks after values point to notes of the source that are not given here.

Experiment: Phase I safety and tolerability, weekly
Assay type: in vivo, human
In short: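 Oral weekly dose escalation followed a 3+3 design (planned 90, 135, 200, 300mg, intermediate doses allowed), then a modified toxicity-probability-interval confirmation stage. A DLT was any drug-related CTCAE v3.0 ≥G4 hematological, ≥G3 febrile neutropenia or ≥G3 non-hematological toxicity. Safety visits, glucose, C-peptide and HbA1c monitoring followed a fixed schedule; AEs were graded by CTCAE v3.0.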

[1] = 200mg QW, G3, cycle 1, dose-limiting toxicity

NC1(c2ccc(-c3nc4ccn5c(=O)[nH]nc5c4cc3-c3ccccc3)cc2)CCC1 [MK-2206]
Diarrhea, number of AEs (200mg QW, G3, cycle 1): 0 (0)
Dry skin, number of AEs (200mg QW, G3, cycle 1): 0 (0)
Dysgeusia, number of AEs (200mg QW, G3, cycle 1): 0 (0)
Fatigue, number of AEs (200mg QW, G3, cycle 1): 0 (0)
Nausea, number of AEs (200mg QW, G3, cycle 1): 0 (0)
Pruritus, number of AEs (200mg QW, G3, cycle 1): 0 (0)
Stomatitis, number of AEs (200mg QW, G3, cycle 1): 0 (0)
Vomiting, number of AEs (200mg QW, G3, cycle 1): 0 (0)
Dermatitis acneiform, number of AEs [1]: 1^c (1)
Rash (all rash terms collated), number of AEs [1]: 3^c (3)
Anorexia, number of AEs (250mg QW, G1, all cycles): 0 (0)
Dermatitis acneiform, number of AEs (250mg QW, G1, all cycles): 0 (0)
Diarrhea, number of AEs (250mg QW, G1, all cycles): 0 (0)
Dysgeusia, number of AEs (250mg QW, G1, all cycles): 0 (0)
Fatigue, number of AEs (250mg QW, G1, all cycles): 0 (0)
Nausea, number of AEs (250mg QW, G1, all cycles): 0 (0)
Pruritus, number of AEs (250mg QW, G1, all cycles): 0 (0)
Stomatitis, number of AEs (250mg QW, G1, all cycles): 2
Vomiting, number of AEs (250mg QW, G1, all cycles): 0 (0)
Anorexia, number of AEs (250mg QW, G1, cycle 1): 0 (0)
Dermatitis acneiform, number of AEs (250mg QW, G1, cycle 1): 0 (0)
Diarrhea, number of AEs (250mg QW, G1, cycle 1): 0 (0)
Dysgeusia, number of AEs (250mg QW, G1, cycle 1): 0 (0)
Fatigue, number of AEs (250mg QW, G1, cycle 1): 0 (0)
Nausea, number of AEs (250mg QW, G1, cycle 1): 0 (0)
Pruritus, number of AEs (250mg QW, G1, cycle 1): 0 (0)
Stomatitis, number of AEs (250mg QW, G1, cycle 1): 1
Vomiting, number of AEs (250mg QW, G1, cycle 1): 0 (0)
Anorexia, number of AEs (250mg QW, G2, all cycles): 0 (0)
Dermatitis acneiform, number of AEs (250mg QW, G2, all cycles): 0 (0)
Diarrhea, number of AEs (250mg QW, G2, all cycles): 0 (0)
Dry skin, number of AEs (250mg QW, G2, all cycles): 0 (0)
Dysgeusia, number of AEs (250mg QW, G2, all cycles): 0 (0)
Fatigue, number of AEs (250mg QW, G2, all cycles): 0 (0)
Nausea, number of AEs (250mg QW, G2, all cycles): 0 (0)
Pruritus, number of AEs (250mg QW, G2, all cycles): 0 (0)
Rash (all rash terms collated), number of AEs (250mg QW, G2, all cycles): 2
Stomatitis, number of AEs (250mg QW, G2, all cycles): 0 (0)
Vomiting, number of AEs (250mg QW, G2, all cycles): 0 (0)
Anorexia, number of AEs (250mg QW, G2, cycle 1): 0 (0)
Dermatitis acneiform, number of AEs (250mg QW, G2, cycle 1): 0 (0)
Diarrhea, number of AEs (250mg QW, G2, cycle 1): 0 (0)
Dry skin, number of AEs (250mg QW, G2, cycle 1): 0 (0)
Dysgeusia, number of AEs (250mg QW, G2, cycle 1): 0 (0)
Fatigue, number of AEs (250mg QW, G2, cycle 1): 0 (0)
Nausea, number of AEs (250mg QW, G2, cycle 1): 0 (0)
Pruritus, number of AEs (250mg QW, G2, cycle 1): 0 (0)
Rash (all rash terms collated), number of AEs (250mg QW, G2, cycle 1): 1
Stomatitis, number of AEs (250mg QW, G2, cycle 1): 0 (0)
Vomiting, number of AEs (250mg QW, G2, cycle 1): 0 (0)
Anorexia, number of AEs (250mg QW, G3, all cycles): 0 (0)
Dermatitis acneiform, number of AEs (250mg QW, G3, all cycles): 0 (0)
Diarrhea, number of AEs (250mg QW, G3, all cycles): 0 (0)
Dry skin, number of AEs (250mg QW, G3, all cycles): 0 (0)
Dysgeusia, number of AEs (250mg QW, G3, all cycles): 0 (0)
Fatigue, number of AEs (250mg QW, G3, all cycles): 0 (0)
Nausea, number of AEs (250mg QW, G3, all cycles): 0 (0)
Pruritus, number of AEs (250mg QW, G3, all cycles): 0 (0)
Rash (all rash terms collated), number of AEs (250mg QW, G3, all cycles): 2^c (2)
Stomatitis, number of AEs (250mg QW, G3, all cycles): 0 (0)
Vomiting, number of AEs (250mg QW, G3, all cycles): 0 (0)
Anorexia, number of AEs (250mg QW, G3, cycle 1): 0 (0)
Dermatitis acneiform, number of AEs (250mg QW, G3, cycle 1): 0 (0)
Diarrhea, number of AEs (250mg QW, G3, cycle 1): 0 (0)
Dry skin, number of AEs (250mg QW, G3, cycle 1): 0 (0)
Dysgeusia, number of AEs (250mg QW, G3, cycle 1): 0 (0)
Fatigue, number of AEs (250mg QW, G3, cycle 1): 0 (0)
Nausea, number of AEs (250mg QW, G3, cycle 1): 0 (0)
Pruritus, number of AEs (250mg QW, G3, cycle 1): 0 (0)
Stomatitis, number of AEs (250mg QW, G3, cycle 1): 0 (0)
Vomiting, number of AEs (250mg QW, G3, cycle 1): 0 (0)
Rash (all rash terms collated), number of AEs (250mg QW, G3, cycle 1, dose-limiting toxicity): 2^c (2)
Anorexia, number of AEs (300mg QW, G1, all cycles): 0 (0)
Dermatitis acneiform, number of AEs (300mg QW, G1, all cycles): 0 (0)
Diarrhea, number of AEs (300mg QW, G1, all cycles): 0 (0)
Dry skin, number of AEs (300mg QW, G1, all cycles): 0 (0)
Dysgeusia, number of AEs (300mg QW, G1, all cycles): 1 (1)
Fatigue, number of AEs (300mg QW, G1, all cycles): 1 (1)
Nausea, number of AEs (300mg QW, G1, all cycles): 1 (1)
Pruritus, number of AEs (300mg QW, G1, all cycles): 0 (0)
Stomatitis, number of AEs (300mg QW, G1, all cycles): 0 (0)
Vomiting, number of AEs (300mg QW, G1, all cycles): 0 (0)
Anorexia, number of AEs (300mg QW, G1, cycle 1): 0 (0)
Dermatitis acneiform, number of AEs (300mg QW, G1, cycle 1): 0 (0)
Diarrhea, number of AEs (300mg QW, G1, cycle 1): 0 (0)
Dry skin, number of AEs (300mg QW, G1, cycle 1): 0 (0)
Dysgeusia, number of AEs (300mg QW, G1, cycle 1): 1 (1)
Fatigue, number of AEs (300mg QW, G1, cycle 1): 1 (1)
Nausea, number of AEs (300mg QW, G1, cycle 1): 1 (1)
Pruritus, number of AEs (300mg QW, G1, cycle 1): 0 (0)
Stomatitis, number of AEs (300mg QW, G1, cycle 1): 0 (0)
Vomiting, number of AEs (300mg QW, G1, cycle 1): 0 (0)
Anorexia, number of AEs (300mg QW, G2, all cycles): 0 (0)
Dermatitis acneiform, number of AEs (300mg QW, G2, all cycles): 0 (0)
Diarrhea, number of AEs (300mg QW, G2, all cycles): 0 (0)
Dry skin, number of AEs (300mg QW, G2, all cycles): 0 (0)
Dysgeusia, number of AEs (300mg QW, G2, all cycles): 0 (0)
Fatigue, number of AEs (300mg QW, G2, all cycles): 0 (0)
Nausea, number of AEs (300mg QW, G2, all cycles): 0 (0)
Pruritus, number of AEs (300mg QW, G2, all cycles): 0 (0)
Rash (all rash terms collated), number of AEs (300mg QW, G2, all cycles): 2 (2)
Stomatitis, number of AEs (300mg QW, G2, all cycles): 1 (1)
Vomiting, number of AEs (300mg QW, G2, all cycles): 0 (0)
Anorexia, number of AEs (300mg QW, G2, cycle 1): 0 (0)
Dermatitis acneiform, number of AEs (300mg QW, G2, cycle 1): 0 (0)
Diarrhea, number of AEs (300mg QW, G2, cycle 1): 0 (0)
Dry skin, number of AEs (300mg QW, G2, cycle 1): 0 (0)
Dysgeusia, number of AEs (300mg QW, G2, cycle 1): 0 (0)
Fatigue, number of AEs (300mg QW, G2, cycle 1): 0 (0)
Nausea, number of AEs (300mg QW, G2, cycle 1): 0 (0)
Pruritus, number of AEs (300mg QW, G2, cycle 1): 0 (0)
Rash (all rash terms collated), number of AEs (300mg QW, G2, cycle 1): 2 (2)
Stomatitis, number of AEs (300mg QW, G2, cycle 1): 1 (1)
Vomiting, number of AEs (300mg QW, G2, cycle 1): 0 (0)
Anorexia, number of AEs (300mg QW, G3, all cycles): 0 (0)
Dermatitis acneiform, number of AEs (300mg QW, G3, all cycles): 0 (0)
Diarrhea, number of AEs (300mg QW, G3, all cycles): 0 (0)
Dry skin, number of AEs (300mg QW, G3, all cycles): 0 (0)
Dysgeusia, number of AEs (300mg QW, G3, all cycles): 0 (0)
Fatigue, number of AEs (300mg QW, G3, all cycles): 0 (0)
Nausea, number of AEs (300mg QW, G3, all cycles): 0 (0)
Pruritus, number of AEs (300mg QW, G3, all cycles): 0 (0)
Rash (all rash terms collated), number of AEs (300mg QW, G3, all cycles): 3^c (3)
Stomatitis, number of AEs (300mg QW, G3, all cycles): 0 (0)
Vomiting, number of AEs (300mg QW, G3, all cycles): 0 (0)
Anorexia, number of AEs (300mg QW, G3, cycle 1): 0 (0)
Dermatitis acneiform, number of AEs (300mg QW, G3, cycle 1): 0 (0)
Diarrhea, number of AEs (300mg QW, G3, cycle 1): 0 (0)
Dry skin, number of AEs (300mg QW, G3, cycle 1): 0 (0)
Dysgeusia, number of AEs (300mg QW, G3, cycle 1): 0 (0)
Fatigue, number of AEs (300mg QW, G3, cycle 1): 0 (0)
Nausea, number of AEs (300mg QW, G3, cycle 1): 0 (0)
Pruritus, number of AEs (300mg QW, G3, cycle 1): 0 (0)
Stomatitis, number of AEs (300mg QW, G3, cycle 1): 0 (0)
Vomiting, number of AEs (300mg QW, G3, cycle 1): 0 (0)
Rash (all rash terms collated), number of AEs (300mg QW, G3, cycle 1, dose-limiting toxicity): 3^c (3)
drug-related headaches, patients (QW schedule, 4/33): 12.1%
drug-related increased alanine aminotransferase levels, patients (QW schedule, 4/33): 12.1%
drug-related pruritus, patients (QW schedule, 4/33): 12.1%
C-peptide level increase during first cycle (range) (QW schedule, 4 patients with increase): 65.7%-166.6
drug-related stomatitis, patients (QW schedule, 5/33): 15.2%
drug-related decreased appetite, patients (QW schedule, 7/33): 21.2%
time to full resolution of DLTs from onset (QW schedule, 7 of 10 patients with DLTs): 1 to 2 weeks
drug-related vomiting, patients (QW schedule, 8/33): 24.2%
drug-related diarrhea, patients (QW schedule, 9/33): 27.3%
drug-related nausea, patients (QW schedule, 9/33): 27.3%
drug-related rash, patients (QW schedule, 14/33): 42.4%
drug-related fatigue, patients (QW schedule, 15/33): 45.5%
elevated blood glucose levels, patients (QW schedule, 19/33): 57.6%
drug-related AEs, patients (QW schedule, 22/33): 66.7%
post-cycle 1 HbA1c values (QW schedule, all patients assessed): < 7%
G1 hyperglycemia, patients (QW schedule, following 1 cycle, 1/33): 3.0%
DLTs resolved with sequelae of dry skin (QW schedule, of 10 patients with DLTs): 3 patients
patients with increased C-peptide levels during first cycle (QW schedule, patients assessed): 4 of 6
patients who discontinued for drug-related AEs (QW schedule, G3 rash, G3 complete atrioventricular block, G1 rash (n=1 each)): Three
